# Bioassay records from PubChem.
# MrgX1 antag: antagonists of human MrgX1 receptor; MRGX1-HEK293 calcium flux, Fluo-4, BAM8-22 antagonism; stronger effect = lower value; AID 588676; hit rate 1.3% among 310,000; Q96LB2; B-score at 10 µM;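 active means calcium-response B-score plate-corrected more than 3 library SD below zero, starting fluorescence within 5 deviations, no agonist response on first addition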;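 further: peak minus trough fluorescence over baseline after final BAM8-22 challenge near maximal dose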
# MrgX1 agonist: activates human MrgX1 receptor signaling; Q96LB2; MrgX1-HEK293 cells, Fluo-4 calcium fluorescence, agonist mode; stronger effect = higher value; B-score at 10 µM; hit rate 0.44% among 310,000; AID 588627;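 active means calcium response B-score plate-corrected fluorescence ratio at least 3 library SD, with starting fluorescence B-score inside 5 SD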
#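 Material – MrgX1-expressing HEK293 cells · Input – 15,000 cells seeded per well · Dosing – compound as first of three additions · Times – overnight seeding, then 1 h dark dye loading · Measured by – kinetic Fluo-4 NW fluorescence of intracellular calcium · Read-out – B-scored fluorescence response ratio · Benchmarks – positive and negative control wells on each plate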
# MrgX1 PAM: allosterically activates human MrgX1 receptor signaling | Q96LB2 | MrgX1-HEK293, Fluo-4 calcium flux, FDSS; stronger effect = higher value | B-score at 10 µM | hit rate 0.63% among 310,000 | AID 588675;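 active means plate-corrected calcium response at least 3 library SD above typical, normal starting fluorescence, not activating the receptor alone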;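 further: compound read alongside a low EC10 to EC30 dose of BAM8-22 agonist; peak minus trough fluorescence over baseline measured at the second addition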
# RGS4 inh: human RGS4 inhibition. HEK293 M3R/RGS4 inducible, Fluo-4 calcium flux; stronger effect = higher value; triggered by carbachol at its EC20. P49798. hit rate 0.45% among 310,000. B-score at 10 µM;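 active means B-score, a plate-corrected calcium signal, over three deviations above library mean, with baseline fluorescence within five deviations of library mean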;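 further: RGS4 expression induced by doxycycline in cells with stable M3 receptor; B-score is computed from the integrated fluorescence ratio over baseline after carbachol; higher B-score means a larger calcium signal and so more RGS4 inhibition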
# Target sequence (P49798 whole entry, looked up): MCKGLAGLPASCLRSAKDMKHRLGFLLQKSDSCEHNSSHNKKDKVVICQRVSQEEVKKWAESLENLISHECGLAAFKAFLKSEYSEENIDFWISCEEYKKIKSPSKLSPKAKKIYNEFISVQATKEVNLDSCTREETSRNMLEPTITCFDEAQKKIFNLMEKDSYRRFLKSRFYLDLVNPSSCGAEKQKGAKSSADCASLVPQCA
# RGS4 pot: potentiators or activators of RGS4; B-score at 10 µM; HEK293 M3R/inducible RGS4, carbachol calcium flux Fluo4; stronger effect = lower value; hit rate 0.92% among 310,000;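 active means B-score of the integrated calcium signal more than 4 SD below the library mean, with starting fluorescence not abnormally high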;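 further: negative B-score means reduced calcium response which marks RGS4 activation or potentiation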
#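 Assay system: HEK293 FlpIn-TREx cells, stable M3R, doxycycline-inducible RGS4 / Probe or stimulus: carbachol, ECmax concentration / Times: overnight RGS4 induction, 30 min dye load 37 °C, 20 min compound RT / Signal: kinetic calcium fluorescence imaging with Fluo4-AM dye, 2 µM / Measure: Agonist-evoked peak-minus-minimum fluorescence over baseline, integrated ratio, B score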
# Active calls of the source: *; i = inactive; . = not tested or not shown. Only some compounds are listed: those with a hit (about 3.5% of all), similar ones and a draw of the others.
SMILES,MrgX1 antag,MrgX1 agonist,MrgX1 PAM,RGS4 inh,RGS4 pot
O=C(CC(Sc1ccc(Br)cc1)C(=O)O)c1ccc(Br)cc1 (stereo not given),i,i,i,6.93*,i
O=C(NCC1CCCO1)c1nn2c(C(F)(F)F)cc(-c3cc(Br)cs3)nc2c1Br (stereo not given),i,33.3*,i,i,i
NNC(=O)c1ccc(CSc2cccc3cccnc23)cc1,-4.58*,i,i,i,i
CCCOc1ccc(C(=O)NNC(=S)NC(C)=O)cc1,i,i,i,i,i
CC(=O)c1ccc(NC(=O)c2ccc3nc(-c4ccco4)c(-c4ccco4)nc3c2)cc1,-6.66*,i,i,i,i
CCOC(=O)c1ccccc1NC(=O)C1CSC2(C)CCC(=O)N12 (stereo not given),i,i,i,i,i
COc1cccc(CNC(=O)CCCc2nnc3n(C)c(=O)c4sccc4n23)c1,i,i,i,i,i
COC(=O)C(CC(=O)c1ccc(Br)cc1)n1nc(C)cc1C (stereo not given),i,i,i,i,i
COc1ccc(CNC(=O)C(C)n2nc(C)n3c(cc4occc43)c2=O)cc1 (stereo not given),-8.11*,i,i,i,i
Cc1nc(C(=O)Nc2cc(Cl)ccc2Cl)nn1-c1cc(OC(C)C)c(Cl)cc1Cl,-5.14*,i,i,i,i
COC(=O)c1cc(OC(=O)CCc2ccc(OC)c(OC)c2)cc(C(=O)OC)c1,i,i,i,i,i
CCN1CCN(c2c(Cl)cccc2NC(=O)c2ccc([N+](=O)[O-])o2)CC1,i,i,i,i,-7.54*
COC(=O)c1ccccc1SC(CC(=O)c1ccccc1)c1ccc(F)cc1 (stereo not given),i,i,i,i,-7.13*
O=C(COC(=O)c1ccc(S(=O)(=O)N2CCCC2)cc1)NCc1ccco1,i,i,i,i,i
CSc1ccc(S(=O)(=O)N2CCC(C(=O)Nc3cccnc3)CC2)cc1,i,i,i,i,i
Cc1ccc(-n2nc3c(c2NC(=O)c2ccc4c(c2)OCO4)CS(=O)(=O)C3)cc1C,i,i,i,i,i
CCN(Cc1ccccc1)C(=O)c1cc(-c2ccc(OC)c(OC)c2)nc2ccccc12,i,i,i,i,-9.15*
CCCOc1cc(N(CC)CC)ccc1/C=C(/C#N)c1nc2ccc(C)cc2[nH]1,i,i,11.6*,i,i
CCCCS(=O)(=O)N1CCCC(C(=O)Nc2ccc3c(c2)CCC3)C1 (stereo not given),i,i,i,i,i
COc1cccc(CN(C)C(=O)c2cc(-c3cccs3)nc3ccccc23)c1,i,i,i,i,-9.1*
O=C(Nc1ccc(NC(=O)c2ccc(Cl)c(S(=O)(=O)N3CCOCC3)c2)cc1)c1ccccc1,i,i,i,i,i
CCC(=O)Nc1cccc(C(=O)/C=C/c2ccc(F)cc2)c1,i,29.5*,i,i,i
COC(=O)c1cc(=O)n(Cc2ccc(F)cc2)c(=Nc2ccccc2)s1,i,i,i,i,i
COc1ccccc1NC(=O)CCCC(=O)OCC(F)(F)C(F)F,-6.18*,i,i,i,i
O=C(Nc1ccc(Cl)cc1)[C@@H]1[C@@H]2C(=O)N(c3ccc(Cl)cc3)C(=O)[C@@H]2[C@H]2C=CC=NN21,i,i,i,i,i
O=C(c1ccc(Cn2cc(Br)cn2)cc1)N1N=C(C(F)F)CC1(O)C(F)F (stereo not given),i,i,i,i,-7.88*
Cc1ccc(C(C)NC(=O)c2cc3cc(Br)ccc3oc2=N)cc1 (stereo not given),i,i,i,i,-9.15*
Cc1noc(C)c1COC(=O)c1cccc(S(=O)(=O)N2c3ccccc3CC2C)c1 (stereo not given),i,i,i,i,-7.4*
CCOc1ccc(C(=O)/C=C/Nc2ccc(S(=O)(=O)Nc3onc(C)c3C)cc2)cc1,i,i,i,i,i
